In the library only some 1.5% were active in any assay of this set; here they are far more common.
FLuc act counter = firefly luciferase counter-screen for stimulation assays. activation factor at 10 µM. P08659. ATPlite luciferase biochemical, luminescence, 10 min; 0 = ATP-free wells, 1 = DMSO control. 200,000 tested, under 10 active;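 active means luciferase activation factor, scaled between plate controls, of at least 2 with compound at 10 µM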
Target sequence (P08659 whole entry, looked up): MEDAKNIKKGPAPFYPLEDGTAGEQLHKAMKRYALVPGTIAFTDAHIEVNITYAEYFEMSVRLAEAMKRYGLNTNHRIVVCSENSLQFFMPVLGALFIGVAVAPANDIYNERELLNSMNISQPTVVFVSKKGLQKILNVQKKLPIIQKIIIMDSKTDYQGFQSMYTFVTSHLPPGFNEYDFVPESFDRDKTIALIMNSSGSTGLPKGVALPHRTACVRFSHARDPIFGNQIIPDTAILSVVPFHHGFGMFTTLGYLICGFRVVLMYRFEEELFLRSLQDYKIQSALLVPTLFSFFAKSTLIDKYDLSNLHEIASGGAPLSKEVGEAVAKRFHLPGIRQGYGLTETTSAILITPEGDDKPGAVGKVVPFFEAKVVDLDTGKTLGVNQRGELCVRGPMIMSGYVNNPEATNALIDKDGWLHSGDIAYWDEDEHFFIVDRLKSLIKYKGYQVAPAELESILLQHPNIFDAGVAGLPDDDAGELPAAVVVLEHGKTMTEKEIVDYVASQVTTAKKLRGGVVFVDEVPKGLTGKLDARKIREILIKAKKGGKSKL
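Assay system: Luciferase/luciferin reagent mix; Medium: PBS as buffer for the ATP substrate; Dosing: test compounds dosed from 2 mM stocks in 100% DMSO; Times: 10 min, room temperature; Signal: luminescence from luciferase reaction; Read-out: luciferase activation; Controls: No-ATP low control, compound-free enzyme-plus-ATP high control.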
TRAIL sens C8 = sensitizes caspase-8 expressing cells to TRAIL; NB7+C8 cells + TRAIL, ATPlite viability luminescence; inhibition (viability loss, TRAIL sensitization), % at 10 µM; 1% of 360,000 active;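 active means compounds causing at least 50% loss of cell viability in the single-dose screen, relative to plate controls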
PPC-1+TRAIL kill = PPC-1 cancer cell killing with TRAIL present; PPC-1 cells + TRAIL, ATPLite viability luminescence; cell killing (% activity), % at 4 µM or 5 µM; 0.41% of 220,000 active; AID 1443;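 active means cell killing above 50% in the first pass at 4 µM, then a duplicate retest at 5 µM averaging 50% or more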;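 further: plate controls were cells with TRAIL plus DMSO for no effect and medium-only wells lacking cells for full effect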
FLuc inh counter = counter-screen for luciferase assay inhibitors: firefly luciferase inhibition. P08659. ATPLite firefly luciferase biochemical luminescence, 10 min. inhibition, % at 10 µM. 1.5% of 200,000 active;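 active means inhibition above about 50% when tested at 10 µM, limit read from the data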
Active calls of the source: *; . = no result given; ! = not active in a repeat.

SMILES	FLuc act counter	TRAIL sens C8	PPC-1+TRAIL kill	FLuc inh counter
COc1ccccc1/C=C/C(=O)OCC(=O)Nc1c(F)cccc1F	0.4	-1	0	64*
C(=N\NCc1ccccc1)/c1ccc2ncccc2c1	.	-8	18	.
COC(=O)Cn1c(=O)c(C(=O)CCl)c(N)n(Cc2ccccc2)c1=O	.	82*	10	.
Cc1cc(N)n(-c2nc3ccccc3s2)n1	0.2	48	.	75*
Cc1cc(N/N=C\c2ccccc2)nc(-c2ccccc2O)n1	0.4	56*	34	65*
O=C1c2ccccc2NC(c2ccco2)N1/N=C/c1ccco1 (configuration not stated)	1	17	27	-2
Nc1ccc(-c2nc3ncccc3o2)c(Cl)c1	0.3	53*	22	72*
COc1ccc(S(=O)(=O)N2CCN(c3ccc4nnc(-c5ccccc5)n4n3)CC2)cc1	1	54*	-21	-2
Cc1cc(=O)n2nc(N3CCCC(C(=O)NCc4ccccc4)C3)sc2n1 (configuration not stated)	.	-1	.	.
CN(C)c1ccc(C=Nc2ccccc2)cc1	1	-10	8	-1
CN(Cc1cnc2nc(N)nc(N)c2n1)c1ccc(C(=O)N[C@@H](CCC(=O)O)C(=O)O)cc1	.	85*!	.	.
CC(=C/c1ccccc1)/C=N/NC(=O)c1ccc2nc[nH]c2c1	0.2	16	39	82*
C/C(=N\Nc1ccc(F)cc1F)c1ccc(Br)s1	1	-5	7	-4
CC(=O)NC(=S)Nc1sc2c(c1C#N)CCCCC2	0.3	15	25	72*
COc1ccc(-c2cc3nc(C)cc(N)n3n2)cc1	0	84*	81*	95*
CCCCCCCCOC(=O)c1cc([N+](=O)[O-])c(Sc2ncnc3nc[nH]c23)c([N+](=O)[O-])c1	.	67*	.	.
C/C(=N/OC(=O)c1cccc(Cl)c1)c1nccs1	0.5	1	14	55*
COc1cc(OC)cc(-c2nnc(Nc3nc4c(F)cccc4s3)o2)c1	1	-1	20	2
Brc1ccccc1-c1nc(-c2ccccc2)no1	0.3	.	25	73*
CCOc1ccc2nc(NC(=O)c3cnc(C)cn3)sc2c1	0.8	25	20	15
O=C(Nc1ccc(Cl)cn1)c1ccc2c(Cl)c3c(nc2c1)CCC3	.	57*	47	.
Cc1cc(N2CCN(C)CC2)nc2ccc(NC(=S)N3CCN(c4cccc(Cl)c4)CC3)cc12	1.1	23	7	-9
OCc1cccc(-c2cnc3c(Nc4cccc(OC(F)(F)C(F)F)c4)nccn23)c1	.	44	.	.
O=C(Cn1cnc([N+](=O)[O-])n1)N/N=C/c1cccc2ccccc12	1.1	-2	-7	-7
CN(CCCCCCCCCCN(C)C(=O)Oc1cccc([N+](C)(C)C)c1)C(=O)Oc1cccc([N+](C)(C)C)c1	.	-8	.	.
SMILES	FLuc act counter	TRAIL sens C8	PPC-1+TRAIL kill	FLuc inh counter
CCN1CCN(CCCNC(=O)c2ccc(/C=C3/Oc4ccccc4N(Cc4cccc(C)c4)C3=O)cc2)CC1	.	55*	.	.
O=C(Nc1nc2c(s1)C(=O)CCC2)c1ccccc1	0.3	27	42	66*
Cc1sc2ncn(CC(=O)OC(C)C)c(=O)c2c1C	1	.	-17	-3
CCOC(=O)N/N=C/c1cc(C)n(-c2ccccc2)c1C	0.6	1	18	38
Cc1ccc(C(=O)Nc2ccc3c(c2)OCCO3)cc1	.	84*	.	.
CCOC(=O)/C=C/c1cccc(C)c1O	.	-3	.	.
O=C(Nc1nnc([C@H]2C[C@H](O)[C@@H](CO)O2)s1)C(c1ccccc1)c1ccccc1	.	5	.	.
O=C(/C=C/c1cccs1)c1ccc(NC(=O)c2cccc(Br)c2)cc1	1	10	-4	-2
Cc1cccc(-n2ncc3c(N4CCCC4)ncnc32)c1	0.1	80*	44	87*
Cc1nn(-c2ccccn2)c2c1-c1nc(N)ncc1CC2	0.4	25	22	61*
CN(C)S(=O)(=O)c1ccc(C(=O)Nc2nnc(SCC(=O)NCC3CCCO3)s2)cc1 (configuration not stated)	.	55*	.	.
Cc1noc(C)c1COC(=O)c1ccc(-c2nc3ccccc3s2)s1	1	16	32	4
O=C(N/N=C/c1ccc2c(c1)OCO2)c1cc(-c2ccc(F)cc2)nc2ccccc12	0.9	-10	32	13
CCCCNS(=O)(=O)c1cccc(NC(=O)[C@@H]2O[C@H](CO)[C@@H](O)[C@H]2O)c1	.	-2	.	.
CCOC(=O)c1ccc(NC(=O)C(=O)NCc2ccco2)cc1	1	-1	18	-1
O=C(Nc1nc2cc3c(cc2s1)OCCO3)c1cccc(N2C(=O)CCC2=O)c1	0.2	-5	67*	81*
O=C1CCCc2nc(N3CCc4ccccc43)ncc21	0.4	52*	41	65*
CCCCn1c(/N=C/c2ccc(N(C)C)cc2)nc2ccccc21	0.4	-10	-3	61*
CCS(=O)(=O)c1nc(S(=O)(=O)c2ccc(C)cc2)c(N2CCN(C)CC2)s1	.	11	.	.
Cc1cccc(C(=O)NC2=NCCS2)c1	0.5	22	31	54*
Cc1ccnc(NC(=S)NC(=O)c2cccs2)c1	0.1	89*	61*	87*
O=C(Nc1ccc(NC(=O)c2ccco2)nc1)c1cccc(F)c1	.	27	.	.
O=C(Nc1ccc(OC(F)(F)F)cc1)C1=NCCN1	0.4	33	18	63*
Cc1c(/C=C/C(=O)c2ccccc2)cnn1C	0.6	-4	31	42
O=C(CN(c1cccc(C(F)(F)F)c1)S(=O)(=O)c1ccc(Cl)c([N+](=O)[O-])c1)NCc1ccccc1Cl	1.1	2	66*	-7
SMILES	FLuc act counter	TRAIL sens C8	PPC-1+TRAIL kill	FLuc inh counter
CCOc1ccc(CCNC(=O)Cc2ccc(NC(=O)C3=C(C)OCCS3)cc2)cc1	.	17	.	.
O=C1c2ccccc2C(=O)c2[nH]c(=O)[nH]c21	.	75*	.	.
COc1ccc2cc(-c3ccccc3F)ncc2c1	.	53*	.	.
O=C(COc1ccccc1)N(CCc1ccccc1)c1nc(-c2ccc(F)cc2)cs1	1.1	-5	-4	-6
Cc1ccc(NC(=O)c2ccc(COc3ccccc3[N+](=O)[O-])o2)nc1	.	-9	.	.
COC(=O)c1cc(OCC(=O)Nc2ccc3c(c2)CCC3)cc(C(=O)OC)c1	.	94*	.	.
C(=N\Nc1nc2ccccc2s1)/c1ccco1	0.4	25	37	62*
O=C1C=C(c2ccc(F)cc2OCc2ccccc2)C[C@@H](c2ccc(Cl)cc2)C1	.	-8	.	.
CC1(C)CC(=O)C=C(Nc2cccc(Cl)c2Cl)C1	.	-9	.	.
CC(C)c1ccc(-n2c(-c3ccccc3)c[n+]3c2CCc2ccccc2-3)cc1	1	53*	48	-4
CC(=O)Nc1ccc(NC(=O)CCCn2cnc3ccccc3c2=O)cc1	.	-3	.	.
Cc1ccc2nc(C3CCCCC3)c(CC(C)(C)C)n2c1	.	-8	.	.
CC(=NCc1ccncc1)C1=C(O)c2ccccc2C1=O	0.8	.	50*	23
CCc1nnc(NS(=O)(=O)c2ccc(N=Cc3c(C)[nH]n(-c4ccc(C)c(C)c4)c3=O)cc2)s1	0.3	56*	44	66*
CCCOC(=O)CSc1nnc(-c2ccc(Cl)cc2Cl)o1	0.9	-2	-2	9
COc1ccc(/C=N/NC(=S)Nc2cccc(C(=O)O)c2)cc1	0.4	21	41	56*

High-throughput results (PubChem BioAssay)
